Laboratory results as given in ChEMBL document CHEMBL4270616, “Asymmetrical meta-methoxylated diarylpentanoids: Rational design, synthesis and anti-cancer evaluation in-vitro” (Eur J Med Chem, 2018).
Calls of active or inactive are those of the source. The calls are words filed in the database; no cut-off is given here.

What was measured:
SW-620 [1] = test: Induction of apoptosis in human SW620 cells assessed as live cells at 2.5 uM after 48 hrs by Annexin V-FITC/propidium iodide staining based flow cytometry (reference value: 96.26%); type: functional
SW-620 [2] = test: Induction of apoptosis in human SW620 cells assessed as live cells at 5 uM after 72 hrs by Annexin V-FITC/propidium iodide staining based flow cytometry (reference value: 97.34%); type: functional
SW-620 [3] = test: Induction of apoptosis in human SW620 cells assessed as live cells at 10 uM after 48 hrs by Annexin V-FITC/propidium iodide staining based flow cytometry (reference value: 96.26%); type: functional
SW-620 [4] = test: Induction of apoptosis in human SW620 cells assessed as necrotic cells at 1.25 uM after 48 hrs by Annexin V-FITC/propidium iodide staining based flow cytometry (reference value: 0.23%); type: functional
SW-620 [5] = test: Anticlonogenic activity against human SW620 cells assessed as colony formation at 0.3125 uM after 10 days by crystal violet staining based imaging analysis (reference value: 100%); type: functional
How it was run: (§1)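 SW620 cells seeded at 1000 cells/well in DMEM, left overnight at 37°C, 5% CO2, then exposed to compound for ten days with drug-containing medium renewed every three days. Cells were PBS-washed, fixed in 4% paraformaldehyde for 15 min, stained with 0.5% (w/v) crystal violet for 10 min, air-dried, photographed, and colonies quantified by image analysis.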

SW-620 [6] = test: Induction of apoptosis in human SW620 cells assessed as early apoptotic cells at 2.5 uM after 48 hrs by Annexin V-FITC/propidium iodide staining based flow cytometry (reference value: 2.75%); type: functional
MCF7 = test: Cytotoxicity against human MCF7 cells after 72 hrs by MTT assay; type: functional, cell-based; conditions: MCF7, 72 h
How it was run: (§2)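 Tumour lines kept in DMEM with 10% FBS and 1% penicillin/streptomycin at 37°C, 5% CO2. Seeded at 1500-5000 cells/well by doubling time and size, 24 h, then compound in DMSO-containing medium (final DMSO 0.1%) for 72 h. MTT (5 mg/mL) 4 h at 37°C, DMSO solubilisation, absorbance at 570 nm.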

SW-620 [7] = test: Induction of apoptosis in human SW620 cells assessed as live cells at 1.25 uM after 48 hrs by Annexin V-FITC/propidium iodide staining based flow cytometry (reference value: 96.26%); type: functional
SW-620 [8] = test: Induction of apoptosis in human SW620 cells assessed as late apoptotic cells at 10 uM after 48 hrs by Annexin V-FITC/propidium iodide staining based flow cytometry (reference value: 0.2%); type: functional
SW-620 [9] = test: Induction of apoptosis in human SW620 cells assessed as necrotic cells at 5 uM after 24 hrs by Annexin V-FITC/propidium iodide staining based flow cytometry (reference value: 0.15%); type: functional
SW-620 [10] = test: Induction of apoptosis in human SW620 cells assessed as early apoptotic cells at 5 uM after 24 hrs by Annexin V-FITC/propidium iodide staining based flow cytometry (reference value: 2.35%); type: functional
SW-620 [11] = test: Induction of apoptosis in human SW620 cells assessed as early apoptotic cells at 10 uM after 48 hrs by Annexin V-FITC/propidium iodide staining based flow cytometry (reference value: 2.75%); type: functional
SW-620 [12] = test: Induction of apoptosis in human SW620 cells assessed as early apoptotic cells at 1.25 uM after 48 hrs by Annexin V-FITC/propidium iodide staining based flow cytometry (reference value: 2.75%); type: functional
SW-620 [13] = test: Inhibition of colony formation in human SW620 cells at 1.25 to 5 uM after 10 days by crystal violet staining based assay; type: functional, cell-based
How it was run: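 SW620 cells seeded at 1000 cells/well in DMEM and incubated overnight at 37°C, 5% CO2. Compound-containing medium was given for ten days and renewed every three days. Cells were then washed with PBS, fixed 15 min in 4% paraformaldehyde, stained 10 min with 0.5% (w/v) crystal violet, washed, air-dried and photographed. Colony formation was quantified from the images.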

SW-620 [14] = test: Anticlonogenic activity against human SW620 cells assessed as colony formation at 0.625 uM after 10 days by crystal violet staining based imaging analysis (reference value: 100%); type: functional; how it was run: as §1
SW-620 [15] = test: Induction of apoptosis in human SW620 cells assessed as necrotic cells at 2.5 uM after 24 hrs by Annexin V-FITC/propidium iodide staining based flow cytometry (reference value: 0.15%); type: functional
SW-620 [16] = test: Induction of apoptosis in human SW620 cells assessed as late apoptotic cells at 1.25 uM after 48 hrs by Annexin V-FITC/propidium iodide staining based flow cytometry (reference value: 0.2%); type: functional
SW-620 [17] = test: Cell cycle arrest in human SW620 cells assessed as accumulation at G2/M phase at 1.25 uM after 24 hrs by propidium iodide staining based flow cytometry (reference value: 19%); type: functional
SW-620 [18] = test: Anticlonogenic activity against human SW620 cells assessed as colony formation at 2.5 to 5 uM after 10 days by crystal violet staining based imaging analysis (reference value: 100%); type: functional; how it was run: as §1
SW-620 [19] = test: Induction of apoptosis in human SW620 cells assessed as necrotic cells at 5 uM after 72 hrs by Annexin V-FITC/propidium iodide staining based flow cytometry (reference value: 0.27%); type: functional
SW-620 [20] = test: Cytotoxicity against human SW620 cells after 72 hrs by MTT assay; type: functional, cell-based; conditions: SW-620, 72 h; how it was run: as §2
SW-620 [21] = test: Induction of apoptosis in human SW620 cells assessed as necrotic cells at 1.25 uM after 24 hrs by Annexin V-FITC/propidium iodide staining based flow cytometry (reference value: 0.15%); type: functional
SW-620 [22] = test: Induction of apoptosis in human SW620 cells assessed as early apoptotic cells at 2.5 uM after 24 hrs by Annexin V-FITC/propidium iodide staining based flow cytometry (reference value: 2.35%); type: functional
SW-620 [23] = test: Induction of apoptosis in human SW620 cells assessed as late apoptotic cells at 5 uM after 24 hrs by Annexin V-FITC/propidium iodide staining based flow cytometry (reference value: 0.43%); type: functional
SW-620 [24] = test: Induction of apoptosis in human SW620 cells assessed as early apoptotic cells at 10 uM after 72 hrs by Annexin V-FITC/propidium iodide staining based flow cytometry (reference value: 2.1%); type: functional
SW-620 [25] = test: Induction of apoptosis in human SW620 cells assessed as late apoptotic cells at 1.25 uM after 24 hrs by Annexin V-FITC/propidium iodide staining based flow cytometry (reference value: 0.43%); type: functional
SW-620 [26] = test: Anticlonogenic activity against human SW620 cells assessed as colony formation at 1.25 uM after 10 days by crystal violet staining based imaging analysis (reference value: 100%); type: functional; how it was run: as §1
SW-620 [27] = test: Induction of apoptosis in human SW620 cells after 24 to 72 hrs by Annexin V-FITC/propidium iodide staining based flow cytometry; type: functional, cell-based
SW-620 [28] = test: Induction of apoptosis in human SW620 cells assessed as necrotic cells at 10 uM after 48 hrs by Annexin V-FITC/propidium iodide staining based flow cytometry (reference value: 0.23%); type: functional
HT-1080 = test: Cytotoxicity against human HT1080 cells after 72 hrs by MTT assay; type: functional, cell-based; conditions: HT-1080, 72 h; how it was run: as §2
SW-620 [29] = test: Cell cycle arrest in human SW620 cells assessed as decrease in G0/G1 phase after 24 hrs by propidium iodide staining based flow cytometry; type: functional

SMILES | Activity (SW-620 [1]) [%] | Activity (SW-620 [2]) [%] | Activity (SW-620 [3]) [%] | Activity (SW-620 [4]) [%] | Activity (SW-620 [5]) [%] | Activity (SW-620 [6]) [%] | IC50 (MCF7) [nM] | Activity (SW-620 [7]) [%] | Activity (SW-620 [8]) [%] | Activity (SW-620 [9]) [%] | Activity (SW-620 [10]) [%] | Activity (SW-620 [11]) [%] | Activity (SW-620 [12]) [%] | inhibition (SW-620 [13]) | Activity (SW-620 [14]) [%] | Activity (SW-620 [15]) [%] | Activity (SW-620 [16]) [%] | Activity (SW-620 [17]) [%] | Activity (SW-620 [18]) [%] | Activity (SW-620 [19]) [%] | further results
COc1ccc(/C=C2\CCC/C(=C\c3cccc(O)c3)C2=O)cc1OC | 91.27 | 6.2 | 17 | 0.41 | 97.9 | 4.43 | 2900 | 94.54 | 71.12 | 0.35 | 23.28 | 9.84 | 4.11 | Active | 93.4 | 0.2 | 0.92 | 24 | 0 | 1.23 | IC50 (SW-620 [20]): 1900 nM; Activity (SW-620 [21]): 0.17%; Activity (SW-620 [22]): 5.46%; Activity (SW-620 [23]): 2.26%; Activity (SW-620 [24]): 2.49%; Activity (SW-620 [25]): 0.31%; Activity (SW-620 [26]): 0.8%; Activity (SW-620 [27]): Dose-dependent effect; Activity (SW-620 [28]): 1.06%; IC50 (HT-1080): 1700 nM; Activity (SW-620 [29]): Dose-dependent effect
COc1ccc(/C=C2\CCC/C(=C\c3cc(OC)c(OC)c(OC)c3)C2=O)cc1OC | 79.03 | 3.13 | 13.21 | 0.2 | 93.6 | 12.28 | 1600 | 82.82 | 75.36 | 0.36 | 40.26 | 0.37 | 6.01 | Active | 84.6 | 0.27 | 0.37 | 20 | 0 | 0.33 | IC50 (SW-620 [20]): 1800 nM; Activity (SW-620 [21]): 0.35%; Activity (SW-620 [22]): 12.47%; Activity (SW-620 [23]): 0.35%; Activity (SW-620 [24]): 2.85%; Activity (SW-620 [25]): 0.31%; Activity (SW-620 [26]): 0.5%; Activity (SW-620 [27]): Dose-dependent effect; Activity (SW-620 [28]): 1.3%; IC50 (HT-1080): 1100 nM; Activity (SW-620 [29]): Dose-dependent effect
